UCH37 DUB inh: blocks the human deubiquitinase UCH37 | Q9Y5K5 | purified proteasome/UCH37, Ub-AMC cleavage fluorescence | inhibition, % (test concentration not listed) | 330,000 compounds, 0.33% hits | AID 588478;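 active = mean inhibition over replicate wells above about 20%, limit read from the data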;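 also: 0% = compound-free wells with enzyme and 100% = wells lacking proteasome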
Target sequence (Q9Y5K5 whole entry, looked up): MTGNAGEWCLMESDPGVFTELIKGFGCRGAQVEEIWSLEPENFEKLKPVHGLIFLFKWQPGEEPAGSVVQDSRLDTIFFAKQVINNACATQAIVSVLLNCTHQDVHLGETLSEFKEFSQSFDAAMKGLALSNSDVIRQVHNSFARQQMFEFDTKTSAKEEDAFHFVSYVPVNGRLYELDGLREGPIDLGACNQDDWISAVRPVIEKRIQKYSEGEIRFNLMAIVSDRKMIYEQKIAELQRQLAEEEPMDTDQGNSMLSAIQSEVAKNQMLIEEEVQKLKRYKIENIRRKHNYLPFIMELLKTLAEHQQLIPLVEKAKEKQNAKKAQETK
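Reagent: Ub-AMC substrate; assay system: Proteasome-associated human UCH37 deubiquitinase; controls: no-proteasome and no-compound wells; read-out: % inhibition of Ub-AMC cleavage fluorescence; timing: 30 min preincubation with enzyme, 25 min cleavage at room temperature; signal: AMC fluorescence from Ub-AMC cleavage, excitation 355 nm, emission 460 nm; buffer or medium: Tris-HCl pH 7.4 plus ovalbumin, ATP-MgCl2, DTT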
ARNT-TACC3 inh: disrupts binding between human ARNT and TACC3. Q9Y6A5. AlphaScreen His-ARNT PAS-B/GST-TACC3 binding, luminescence; TACC3 fragment carries E629A point mutation. inhibition, % at 9.99 µM. 390,000 compounds, 0.66% hits. AID 623870;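 active = mean inhibition of replicates at least 50% and at least half of replicates each reaching 50%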;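 also: 0% = complete ARNT plus TACC3 wells and 100% = ARNT alone without TACC3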
SUMO Mot1 rescue: blocks SUMOylation pathway, rescuing yeast Mot1-301 growth | S. cerevisiae Mot1-301 growth rescue, ATP luminescence, 38.5C; percent above DMSO median, 100 means doubled | growth rescue, % at 18.8 µM | 320,000 compounds, 1% hits | AID 2716;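 active = every valid replicate shows activation above 250% relative to neutral control wells; inactive = the rest, any valid replicate at or below 250%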;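 also: OY570 slx delta 5 strain wells were the positive control but not used for scaling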
cardiac RTF act: increases calcium sensitivity of human cardiac regulated thin filaments; IANBD-labeled TnC RTF fluorescence at EC20 calcium; 0% EC20 calcium, 100% full calcium; activation, % at 7.2 µM; 340,000 compounds, 0.24% hits;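 active = activation above the mean over all tested compounds plus 3 SD, cut at about 30% in these data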;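 also: rise in fluorescence read as greater calcium sensitivity of cardiac thin filaments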
Efflux pump inh: blocks antifungal efflux pumps in multiplex yeast assay. S. cerevisiae Candida pump triplex, Nile Red efflux. 330,000 compounds, 0.44% hits. inhibition, % at 10 µM;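 active = plate passing quality check with inhibition over a set limit, or well fluorescence over plate mean plus 4 SD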;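 also: Nile Red retained in pooled yeast measured as flow cytometry median fluorescence; 0% = buffer negative control and 100% = Enniatin B positive control; higher means more Nile Red kept so more efflux inhibition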
RTF Ca sens inh: cardiac RTF calcium desensitization. P19429+P45379. IANBD-labeled cardiac RTF, Ca2+ fluorescence. inhibition, % at 7.15 µM. 340,000 compounds, 0.12% hits;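 active = inhibition above the mean inhibition of all tested compounds plus 3 SD, cut at about 17% in these data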;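 also: assay run at fixed EC70 calcium of 1.6 mM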
ARNT Alpha ctr-1: counter-screen for ARNT/TACC3 inhibitors: AlphaScreen artifacts | shares compounds with ARNT-TACC3 inh | His-ARNT PASB-GST AlphaScreen artifact counter-screen, luminescence | AC50, µM (series often up to 68 µM), without a hit: top-dose activity change, negative = signal decrease | 1,200 compounds, 50% hits | AID 651705;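 active = every separate test run was called active for a drop in luminescence, with AC50 within twice the top valid dose, actives reach about 71 µM in these data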
ARNT Alpha ctr-2: counter-screen for ARNT-TACC3 inhibitors: AlphaScreen artifacts. Dual-tagged His-ARNT PASB-GST AlphaScreen artifact counter-screen. 45 compounds, 70% hits. AC50, µM. shares compounds with ARNT-TACC3 inh;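 active = luminescence drop, with half-maximal potency fitted within twice the sample's top valid dose, cut at about 70 µM in these data; inactive = the rest, including signal moving the wrong way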
Numbers without * were called inactive; [ ] = another dose, or the depositor's remark. Only some compounds are listed: those with a hit (about 2.1% of all), similar ones and a draw of the others.

What do the screens show for `C/C(=N\NC(=O)c1cccc2ccccc12)c1ccccn1`?
ARNT-TACC3 inh: 63*; cardiac RTF act: -2; RTF Ca sens inh: -6; ARNT Alpha ctr-1: 29µM*

Results for CCCCCCNc1cc2n(c(=O)n1)CCc1cc(OC)c(OC)cc1-2 ?
UCH37 DUB inh: -131; ARNT-TACC3 inh: 58*; SUMO Mot1 rescue: -8; cardiac RTF act: 4; Efflux pump inh: 0; RTF Ca sens inh: 1; ARNT Alpha ctr-1: -30%

How did CCOc1ccc(C2C(C(=O)c3ccco3)=C(O)C(=O)N2CCN2CCOCC2)cc1 (centres undefined) do in these assays?
UCH37 DUB inh: 10; ARNT-TACC3 inh: 0; SUMO Mot1 rescue: 3; cardiac RTF act: 2; Efflux pump inh: 0; RTF Ca sens inh: -3

What do the screens show for `COc1ccc2cc1Oc1ccc(cc1)C[C@H]1c3cc(c(OC)cc3CCN1C)Oc1c(OC)c(OC)cc3c1[C@@H](C2)N(C)CC3`?
UCH37 DUB inh: 1; ARNT-TACC3 inh: 30*; SUMO Mot1 rescue: 10; cardiac RTF act: 6; Efflux pump inh: 0; RTF Ca sens inh: -9; ARNT Alpha ctr-1: -21%

Results for O=C(CSc1nnc(SCc2ccc(Cl)cc2)s1)NN=Cc1ccccc1Cl ?
UCH37 DUB inh: 2

Results for O=C(C1CC1)N1CCc2cc(Br)cc(S(=O)(=O)NCc3ccccn3)c21 ?
UCH37 DUB inh: 5; ARNT-TACC3 inh: 52*; SUMO Mot1 rescue: 462; cardiac RTF act: -1; Efflux pump inh: 0; RTF Ca sens inh: -21; ARNT Alpha ctr-1: 5%

Results for CC1(C)CC(=O)C=C(Nc2ccccc2N)C1 ?
UCH37 DUB inh: 3; ARNT-TACC3 inh: 51*; SUMO Mot1 rescue: 10; cardiac RTF act: 18; Efflux pump inh: 0; RTF Ca sens inh: -24; ARNT Alpha ctr-1: 7%

What do the screens show for `CNc1nc(C(=O)O)nc(N2CCOCC2)n1`?
UCH37 DUB inh: -3; ARNT-TACC3 inh: 56*; SUMO Mot1 rescue: 1; cardiac RTF act: -3; Efflux pump inh: 0; RTF Ca sens inh: -1; ARNT Alpha ctr-1: -31%

How did CCOc1ccccc1C=NNC(=O)c1cccc2ccccc12 do in these assays?
ARNT-TACC3 inh: -4; cardiac RTF act: 0; RTF Ca sens inh: -2

Results for CCNC(=O)C(=O)N/N=C/c1cc([N+](=O)[O-])ccc1O ?
ARNT-TACC3 inh: 61*; SUMO Mot1 rescue: 6; cardiac RTF act: -4; Efflux pump inh: 0; RTF Ca sens inh: -6; ARNT Alpha ctr-1: 25µM*

What do the screens show for `Cc1ccc(C=NNC(=O)Cc2ccc(O)cc2)s1`?
UCH37 DUB inh: 4

What do the screens show for `COc1cccc(CNc2nc(-c3ccccn3)nnc2-c2ccccc2)c1`?
ARNT Alpha ctr-1: 1.6µM*

What do the screens show for `CC1(C)OC(=O)C(=NNc2ccc(O)cc2)C(=O)O1`?
UCH37 DUB inh: 6; ARNT-TACC3 inh: -3; cardiac RTF act: -5; Efflux pump inh: 0; RTF Ca sens inh: 7

How did O=C(N[C@@H]1CC[C@H](CCn2cc(-c3ccccn3)nn2)O[C@@H]1CO)c1cccnc1 do in these assays?
ARNT-TACC3 inh: 89*; ARNT Alpha ctr-1: 34µM*

How did CCOc1ccc(-c2c(C(=O)NN=Cc3ccoc3)nnn2-c2nonc2N)cc1 do in these assays?
UCH37 DUB inh: 2

How did Cc1cccc(C(=O)Nc2nnc(-c3ccncc3)o2)c1 do in these assays?
UCH37 DUB inh: 3; ARNT-TACC3 inh: 62*; SUMO Mot1 rescue: 14; cardiac RTF act: 3; Efflux pump inh: 0; RTF Ca sens inh: -7; ARNT Alpha ctr-1: -27%

Results for CCOC(=O)C1CCN(C(=O)COC(=O)c2ccc([N+](=O)[O-])o2)CC1 ?
UCH37 DUB inh: 20*; ARNT-TACC3 inh: 33*; SUMO Mot1 rescue: -1; cardiac RTF act: -3; Efflux pump inh: 0; RTF Ca sens inh: 5; ARNT Alpha ctr-1: -11%

What do the screens show for `O=C(C[C@@H]1CC[C@H](NC(=O)Nc2cc(F)ccc2F)[C@@H](CO)O1)Nc1ccc(-c2ccccc2)cc1`?
ARNT-TACC3 inh: 54*; ARNT Alpha ctr-1: 1%[38 µM]

Results for COCc1cc(C=NNC(=O)Cc2ccc(OC)cc2)ccc1OC ?
UCH37 DUB inh: 2

How did Nc1nonc1-n1nnc(C(=O)NN=C/C=C/c2ccccc2)c1CSC1=NCCS1 do in these assays?
UCH37 DUB inh: 3

What do the screens show for `O=C(NC[C@H]1[C@@H](c2ccccc2)[C@@H](CO)N1Cc1ccccn1)C1CC1`?
ARNT-TACC3 inh: 48*; ARNT Alpha ctr-1: -12%[42 µM]

What do the screens show for `COC(=O)c1[nH]c2cc(OC)c(OC)cc2c1NC(=O)Oc1ccccc1`?
UCH37 DUB inh: -60; ARNT-TACC3 inh: 35*; SUMO Mot1 rescue: -15; cardiac RTF act: 3; Efflux pump inh: 0; RTF Ca sens inh: -4; ARNT Alpha ctr-1: -8%

How did COc1ccc(C(C)=NOCC(=O)N=Nc2c(O)[nH]c3ccccc23)cc1 do in these assays?
UCH37 DUB inh: 4

What do the screens show for `COc1ccccc1C=NNc1cn[nH]c(=O)c1Cl`?
UCH37 DUB inh: 3

How did CC(=NNC(=O)c1ccccc1)c1nc2ccccc2n1C do in these assays?
UCH37 DUB inh: 3

What do the screens show for `Cc1ccn2c(Nc3ccccc3C)c(-c3ccccn3)nc2c1`?
UCH37 DUB inh: -5; ARNT-TACC3 inh: 70*; SUMO Mot1 rescue: -5; cardiac RTF act: 1; Efflux pump inh: 0; RTF Ca sens inh: 11; ARNT Alpha ctr-1: 21µM*

Bioassay records (PubChem BioAssay)
